Experiments:
[1] = target: Adenosine A2 receptor (Rattus norvegicus, UniProt P29276+P30543); assay: Binding affinity against Adenosine A2 receptor in rat striatal membrane, using [3H]-NECA as the radioligand.
[2] = target: T1, Adenosine receptor A1 (Rattus norvegicus, UniProt P25099); assay: Binding affinity against Adenosine A1 receptor in rat brain membrane, using [3H]N6-cyclohexyladenosine as the radioligand; format: tissue-based
T1 sequence (P25099 whole entry): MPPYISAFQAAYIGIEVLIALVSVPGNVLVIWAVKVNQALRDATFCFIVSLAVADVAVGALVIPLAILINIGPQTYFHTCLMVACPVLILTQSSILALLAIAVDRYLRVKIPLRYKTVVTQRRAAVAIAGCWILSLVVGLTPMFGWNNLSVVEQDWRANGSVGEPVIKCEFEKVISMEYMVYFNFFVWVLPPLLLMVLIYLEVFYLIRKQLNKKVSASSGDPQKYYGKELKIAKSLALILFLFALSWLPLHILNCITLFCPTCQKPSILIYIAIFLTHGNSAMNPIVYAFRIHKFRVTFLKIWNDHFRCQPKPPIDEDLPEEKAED

[3] = target: Adenosine receptors; A1 & A2 (Rattus norvegicus) (UniProt P29276+P25099+P30543); assay: (§1) Selectivity for A2 and A1 receptors was evaluated; format: protein assay
In short: (§2)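 Rat brain membranes (A1) bound with 1 nM [3H]-N6-cyclohexyladenosine (25 Ci/mmol). Rat striatal membranes (A2) bound with 4 nM [3H]NECA (30 Ci/mmol) in the presence of 50 nM N6-cyclopentyladenosine. Both incubations ran 1 h at 25 °C. Selectivity compares the affinities from the two binding assays.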

[4] = as §1
In short: as §2

Compound | Ki [1] | Ki [2] | Ratio [3] | Ratio [4]
CCn1c(=O)c2c3nc(-c4ccccc4)[nH]c3ccc2n(CC)c1=O | 58 µM | > 100 µM |  | 
CCCCn1c(=O)c2c3nc[nH]c3ccc2n(CCCC)c1=O | 1.96 µM | 0.174 µM | 11.2 | 
CCCn1c(=O)c2c3nc[nH]c3ccc2n(CCC)c1=O | 0.79 µM | 0.296 µM | 2.7 | 
Cn1c(=O)c2cc3[nH]cnc3cc2n(C)c1=O |  | 24 µM |  | 
CC(C)Cn1c(=O)n(C)c(=O)c2c3nc[nH]c3ccc21 | 1.97 µM | 0.86 µM | 2.3 | 
Cn1c(=O)c2cc3ncn(C)c3cc2n(C)c1=O | 58 µM | 15.2 µM | 3.8 | 
CC(C)Cn1c(=O)n(C)c(=O)c2cc3[nH]cnc3cc21 | 2.4 µM | 0.62 µM | 3.9 | 
Cn1c(=O)c2c3c(ccc2n(C)c1=O)ncn3C | 12.7 µM | 10.3 µM | 1.23 | 
Cn1c(=O)c2cc3nc(-c4ccccc4)[nH]c3cc2n(C)c1=O | > 100 µM | > 100 µM |  | 
Cn1c(=O)c2c3nc(-c4ccccc4)[nH]c3ccc2n(C)c1=O | 10.4 µM | 0.45 µM |  | 23
Cn1c(=O)c2cc3c(cc2n(C)c1=O)ncn3C | 23 µM | 11.6 µM | 1.99 | 
CCCCn1c(=O)c2cc3nc[nH]c3cc2n(CCCC)c1=O | 0.67 µM | 0.179 µM | 3.7 | 
Cn1c(=O)c2ncn(C)c2n(C)c1=O [ISOCAFFIENE] |  | > 1000 µM |  | 
Cn1c(=O)c2cc3nc[nH]c3cc2n(C)c1=O | 85 µM |  | 3.6 | 
CCCn1c(=O)c2cc3nc[nH]c3cc2n(CCC)c1=O | 1.32 µM | 0.123 µM | 10.7 | 
CC(C)Cn1c(=O)n(C)c(=O)c2nc[nH]c21 [ISOBUTYLMETHYLXANTHINE] | 13.8 µM |  |  | 5.6
Cn1c(=O)c2c3nc[nH]c3ccc2n(C)c1=O | 17.9 µM | 13.4 µM | 1.34 | 
CCn1c(=O)c2cc3nc(-c4ccccc4)[nH]c3cc2n(CC)c1=O | > 100 µM | > 100 µM |  | 
